Test results published in ChEMBL document CHEMBL2396554, “Synthesis and biological evaluation of metabolites of 2-n-butyl-9-methyl-8-[1,2,3]triazol-2-yl-9H-purin-6-ylamine (ST1535), a potent antagonist of the A2A adenosine receptor for the treatment of Parkinson's disease” (J Med Chem, 2013).
Activity calls are given as the source filed them. The rule behind the calls is not given here.

Columns and labels:
[1] = target: T1, Adenosine receptor A2a (Homo sapiens, UniProt P29274); test: Displacement of [3H]ZM241385 from human recombinant adenosine A2A receptor expressed in HEK293 cells after 1 hr by competitive binding assay; assay type: cell-based
Procedure, shortened: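 HEK293 membranes expressing human A2A receptor pretreated with 2 IU/mL adenosine deaminase, 30 min at 37 °C. Competition with [3H]ZM241385 at its Kd (2 nM) using 5–10 µg protein and test compound 0.01–10,000 nM, 1 h at 4 °C in 50 mM Tris-HCl pH 7.4, 10 mM MgCl2. Nonspecific binding with 10 µM unlabeled ZM241385. Ki via Cheng–Prusoff; four experiments in triplicate.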

[2] = target: T2, Adenosine receptor A1 (Homo sapiens) (UniProt P30542); test: Inhibition of human recombinant adenosine A1 receptor expressed in CHO-K1 cells at 10 uM; assay type: cell-based
T2 sequence (whole entry): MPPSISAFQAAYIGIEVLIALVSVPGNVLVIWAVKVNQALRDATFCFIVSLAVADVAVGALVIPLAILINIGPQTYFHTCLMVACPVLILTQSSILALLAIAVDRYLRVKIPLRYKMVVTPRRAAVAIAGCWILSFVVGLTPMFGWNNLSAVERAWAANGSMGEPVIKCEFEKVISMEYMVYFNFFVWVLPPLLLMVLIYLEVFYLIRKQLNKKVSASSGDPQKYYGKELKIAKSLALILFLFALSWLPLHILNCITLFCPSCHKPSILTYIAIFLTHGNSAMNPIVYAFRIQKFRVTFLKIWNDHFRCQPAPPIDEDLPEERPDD

[3] = target: T1, Adenosine receptor A2a; test: Inhibition of human recombinant adenosine A2A receptor expressed in HEK293 cells at 10 uM; assay type: cell-based
[4] = target: T3, Adenosine receptor A3 (Homo sapiens) (UniProt P0DMS8); test: Inhibition of human adenosine A3 receptor at 10 uM
T3 sequence (whole entry): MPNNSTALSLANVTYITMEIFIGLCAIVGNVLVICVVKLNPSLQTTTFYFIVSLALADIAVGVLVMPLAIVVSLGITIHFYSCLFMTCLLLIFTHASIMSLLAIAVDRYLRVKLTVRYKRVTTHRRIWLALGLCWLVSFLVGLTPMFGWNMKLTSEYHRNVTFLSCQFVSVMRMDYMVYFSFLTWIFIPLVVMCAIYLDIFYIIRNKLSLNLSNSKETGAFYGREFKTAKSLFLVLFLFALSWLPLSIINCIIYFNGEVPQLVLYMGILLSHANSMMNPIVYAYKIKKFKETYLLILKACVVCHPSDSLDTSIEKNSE

[5] = system: Mus musculus; test: Induction of limbic movement in CD1 mouse at 20 to 200 mg/kg, po after 60 to 240 mins by Irwin test; assay type: functional, organism-based; conditions: Limbic system
Procedure, shortened: (§1)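 Irwin test in CD-1 mice, 5–6 weeks old, 4 per group. Compounds suspended in 0.1% Tween 80 in 0.5% CMC and given orally at 20, 100 and 200 mg/kg in 10 mL/kg. Behaviour recorded by camera at 60 and 240 min after dosing; stereotypies scored: sniffing (limbic), licking and biting (striatal).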

[6] = target: T4, Adenosine receptor A1 (Homo sapiens, UniProt P30542); test: Displacement of [3H]DPCPX from human recombinant adenosine A1 receptor expressed in CHO-K1 cells after 60 mins; assay type: cell-based
T4 sequence (P30542 whole entry): T2 sequence (whole entry)

[7] = target: T3, Adenosine receptor A3 (Homo sapiens); test: Binding affinity to human adenosine A3 receptor
[8] = system: Mus musculus; test: Induction of striatal movement in CD1 mouse at 20 to 200 mg/kg, po after 60 to 240 mins by Irwin test; assay type: functional, organism-based; procedure, shortened: as §1
[9] = target: T1, Adenosine receptor A2a; test: Antagonist activity at human adenosine A2A receptor expressed in HEK293 cells assessed as inhibition of NECA-induced cAMP accumulation incubated for 10 mins prior to NECA addition; assay type: functional, cell-based
Procedure, shortened: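 HEK-293 cells stably expressing human A2A, plated 48 h ahead. They were pretreated 10 min at 37 °C with 0.5 mM Ro20-1724 and 2 IU/mL adenosine deaminase, then compound (10^-4 to 10^-10 M) for 10 min at 37 °C, then 100 nM NECA for 20 min. cAMP was extracted and measured by enzyme immunoassay. IC50 came from nonlinear regression of four independent experiments.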

T1 sequence (P29274 whole entry): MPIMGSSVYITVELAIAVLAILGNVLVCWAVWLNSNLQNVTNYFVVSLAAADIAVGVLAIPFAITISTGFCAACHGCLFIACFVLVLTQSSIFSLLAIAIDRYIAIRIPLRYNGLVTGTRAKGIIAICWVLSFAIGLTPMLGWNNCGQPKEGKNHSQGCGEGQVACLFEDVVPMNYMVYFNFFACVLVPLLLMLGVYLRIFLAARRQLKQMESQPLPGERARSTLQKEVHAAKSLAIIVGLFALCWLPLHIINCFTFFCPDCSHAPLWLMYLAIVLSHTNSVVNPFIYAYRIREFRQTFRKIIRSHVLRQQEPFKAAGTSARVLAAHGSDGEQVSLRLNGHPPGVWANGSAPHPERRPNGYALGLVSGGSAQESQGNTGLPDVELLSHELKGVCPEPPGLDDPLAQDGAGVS

SMILES	Ki [1]	inhibition [2]	inhibition [3]	inhibition [4]	Activity [5]	Ki [6]	Activity [7]	Activity [8]	IC50 [9]
CC(O)CCc1nc(N)c2nc(-n3nccn3)n(C)c2n1 (racemic)	8.4 nM	Active	Active	61%	Active	34 nM	inactive	Active	
CCCCc1nc(N)c2nc(-n3nccn3)n(C)c2n1 [ST1535]						100 nM			430 nM
Cn1c(-n2nccn2)nc2c(N)nc(CCCCO)nc21		Active	Active	47%		150 nM	inactive		
CC(=O)CCc1nc(N)c2nc(-n3nccn3)n(C)c2n1		Active	Active	56%	Active		inactive	Active	
C[C@@H](O)CCc1nc(N)c2nc(-n3nccn3)n(C)c2n1	7.5 nM					34 nM			
CCC(O)Cc1nc(N)c2nc(-n3nccn3)n(C)c2n1 (configuration not stated)	64 nM								
CCCC(O)c1nc(N)c2nc(-n3nccn3)n(C)c2n1 (racemic)		Active	Active	55%	Active	160 nM	inactive	Active	
C[C@H](O)CCc1nc(N)c2nc(-n3nccn3)n(C)c2n1						53 nM			
